20 compounds from ChEMBL document CHEMBL4325887, “Lipophilic Permeability Efficiency Reconciles the Opposing Roles of Lipophilicity in Membrane Permeability and Aqueous Solubility” (J Med Chem, 2018) can be followed below.

Converted amounts (≈) assume the structure as drawn. Where a SMILES comes first, the peptide text is derived from it. [ ]: non-standard residue; d: D form. NMeY = CN[C@@H](Cc1ccc(O)cc1)C(=O)O; NMeF = CN[C@@H](Cc1ccccc1)C(=O)O; dNMeF = CN[C@H](Cc1ccccc1)C(=O)O; NMeA = CN[C@@H](C)C(=O)O; dNMeA = CN[C@H](C)C(=O)O; Sar = CNCC(=O)O

The nature of series [1]: 1,9-decadiene/aqueous buffer solution partition coefficient, log D of the compound in PBS at pH 7.4 by shake flask method. The class given is physicochemical.
Series [2] in a line: Apparent permeability of compound in pH 7.4 PBS after 16 hrs by PAMPA assay. Type of series: ADME.
A short description of series [3]: Thermodynamic aqueous solubility of compound in pH 7.4 PBS by UPLC-MS analysis. The note with it: PBS pH 7.4, pH 7.4; read-out: Therm_solubility. Type of series: physicochemical.
Series [4] in a line: Apparent permeability in low-efflux MDCK2 cells at 2 uM by lucifer yellow dye-based UPLC-MS analysis. The class given is ADME, cell-based, Canis lupus familiaris, MDCK-II. The note with it: dog, MDCK.
A short description of series [5]: Apparent permeability in human Caco2 cells. The note with it: Caco-2. Type of series: ADME, cell-based. The essentials:
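Apical-to-basolateral permeation (Papp, ×10-6 cm/s) was measured in quadruplicate. Compound was quantified by selected-mass UPLC-MS.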
In general terms: Caco-2 cells form a polarised layer with tight junctions and transporters.

For the compound `CC[C@H](C)[C@@H]1NC(=O)[C@H](C)N(C)C(=O)[C@H](Cc2ccccc2)NC(=O)CN(C)C(=O)[C@@H]2CCCN2C(=O)[C@@H](Cc2ccccc2)N(C)C(=O)[C@H](CC(C)C)NC1=O` (cyclo(F[NMeA]IL[dNMeF]P[Sar])), the logD hydrocarbon water in series [1] came out at 0.71. In addition, in series [2], the Papp (as a rule, the rate of passage across a membrane or cell layer, normalised by area and donor concentration) at 16 h is 5.9 ×10⁻⁶ cm/s. The solubility thermodynamic in series [3] is 16 µM (≈ 12.6 µg/mL).

Regarding `CC[C@@H]1NC(=O)[C@H](CC(C)C)N(C)C(=O)[C@H](C(C)C)N(C)C(=O)[C@H](CC(C)C)N(C)C(=O)[C@H](CC(C)C)N(C)C(=O)[C@@H](C)NC(=O)[C@H](C)NC(=O)[C@H](CC(C)C)N(C)C(=O)[C@H](C(C)C)NC(=O)[C@H](CC(C)C)N(C)C(=O)CN(C)C1=O`, the logD hydrocarbon water in series [1] was determined as 3.94. Further, the Papp at 2 µM in series [4] is 1.8 ×10⁻⁶ cm/s. For the same compound, the solubility thermodynamic in series [3] stood at 22 µM (≈ 25.2 µg/mL).

In the case of `CC[C@@H]1NC(=O)[C@H](CC(C)C)N(C)C(=O)[C@H](CC)N(C)C(=O)[C@H](CC(C)C)N(C)C(=O)[C@H](CC(C)C)N(C)C(=O)[C@@H](C)NC(=O)[C@H](C)NC(=O)[C@H](CC(C)C)N(C)C(=O)[C@H](C(C)C)NC(=O)[C@H](CC(C)C)N(C)C(=O)CN(C)C1=O`, in series [1], the logD hydrocarbon water worked out at 3.64. In series [4], the Papp at 2 µM was 2.7 ×10⁻⁶ cm/s. Moreover, the solubility thermodynamic in series [3] is 10 µM (≈ 11.3 µg/mL).

For the compound `CC[C@H]1OC(=O)[C@H](C)[C@@H](O[C@H]2C[C@@](C)(OC)[C@@H](O)[C@H](C)O2)[C@H](C)[C@@H](O[C@@H]2O[C@H](C)C[C@H](N(C)C)[C@H]2O)[C@](C)(O)C[C@@H](C)CN(C)[C@H](C)[C@@H](O)[C@]1(C)O` [AZITHROMYCIN], the Papp in series [5] lay in the range of 1 to 3 ×10⁻⁶ cm/s.

`CC[C@H](C)[C@@H]1NC(=O)[C@H](Cc2ccc(O)cc2)N(C)C(=O)[C@H](Cc2ccccc2)NC(=O)CN(C)C(=O)[C@@H]2CCCN2C(=O)[C@@H](C)N(C)C(=O)[C@H](CC(C)C)NC1=O` (cyclo(F[NMeY]IL[dNMeA]P[Sar])) came in with a logD hydrocarbon water in series [1] of -1.71. Besides, in series [2], the Papp at 16 h turned out to be 1.3 ×10⁻⁶ cm/s.

In series [1], `CC[C@H](C)[C@@H]1NC(=O)[C@H](Cc2ccc(O)cc2)N(C)C(=O)[C@H](Cc2ccccc2)NC(=O)CN(C)C(=O)[C@@H]2CCCN2C(=O)[C@@H](Cc2ccccc2)N(C)C(=O)[C@H](CC(C)C)NC1=O` [CORDYHEPTAPEPTIDE A] (cyclo(F[NMeY]IL[dNMeF]P[Sar])) showed a logD hydrocarbon water of -0.13. In addition, the solubility thermodynamic in series [3] amounted to 0.45 µM (≈ 0.396 µg/mL).

As to `CC[C@H](C)[C@@H]1NC(=O)[C@H](Cc2ccc(O)cc2)N(C)C(=O)[C@H](C)NC(=O)CN(C)C(=O)[C@@H]2CCCN2C(=O)[C@@H](Cc2ccccc2)N(C)C(=O)[C@H](CC(C)C)NC1=O` (cyclo(A[NMeY]IL[dNMeF]P[Sar])), the logD hydrocarbon water in series [1] was -1.78. In addition, the solubility thermodynamic in series [3] turned out to be 17 µM (≈ 13.7 µg/mL).

`CC[C@H](C)[C@@H]1NC(=O)[C@H](Cc2ccc(O)cc2)N(C)C(=O)[C@H](Cc2ccccc2)NC(=O)CN(C)C(=O)[C@H](C)N(C)C(=O)[C@@H](Cc2ccccc2)N(C)C(=O)[C@H](CC(C)C)NC1=O` (cyclo(F[NMeY]IL[dNMeF][NMeA][Sar])): the logD hydrocarbon water in series [1] was 0.92. For the same compound, in series [2], the Papp at 16 h was 7.8 ×10⁻⁶ cm/s. For the same compound, in series [3], the solubility thermodynamic came to 37 µM (≈ 32.1 µg/mL).

In turn, `C/C=C/C[C@@H](C)[C@@H](OC(C)=O)[C@H]1C(=O)N[C@@H](CC)C(=O)N(C)CC(=O)N(C)[C@@H](CC(C)C)C(=O)N[C@@H](C(C)C)C(=O)N(C)[C@@H](CC(C)C)C(=O)N[C@@H](C)C(=O)N[C@H](C)C(=O)N(C)[C@@H](CC(C)C)C(=O)N(C)[C@@H](CC(C)C)C(=O)N(C)[C@@H](C(C)C)C(=O)N1C` returned a logD hydrocarbon water in series [1] of 4.14. Further, in series [3], the solubility thermodynamic is 0.005 µM (≈ 0.00622 µg/mL).

In series [1], `CC(C)C[C@@H]1NC(=O)[C@H](C(C)C)NC(=O)[C@H](Cc2ccc(O)cc2)N(C)C(=O)[C@H](Cc2ccccc2)NC(=O)CN(C)C(=O)[C@@H]2CCCN2C(=O)[C@@H](Cc2ccccc2)N(C)C1=O` [Cordyheptapeptide C] returned a logD hydrocarbon water of -0.43. For the same compound, the Papp at 16 h in series [2] was found to be 1.9 ×10⁻⁶ cm/s. The solubility thermodynamic in series [3] came out at 2.7 µM (≈ 2.34 µg/mL).

In the case of `CC[C@H](C)[C@@H]1NC(=O)[C@H](Cc2ccc(O)cc2)N(C)C(=O)[C@H](Cc2ccccc2)NC(=O)CN(C)C(=O)[C@@H]2CCCN2C(=O)[C@@H](Cc2ccccc2)N(C)C(=O)[C@H](C)NC1=O` (cyclo(A[dNMeF]P[Sar]F[NMeY]I)), in series [1], the logD hydrocarbon water is -1.52. Also, in series [3], the solubility thermodynamic worked out at 9 µM (≈ 7.54 µg/mL).

`CC(C)C[C@@H]1NC(=O)[C@H](C)NC(=O)[C@H](Cc2ccc(O)cc2)N(C)C(=O)[C@H](Cc2ccccc2)NC(=O)CN(C)C(=O)[C@@H]2CCCN2C(=O)[C@@H](Cc2ccccc2)N(C)C1=O` (cyclo(AL[dNMeF]P[Sar]F[NMeY])) registered a logD hydrocarbon water in series [1] of -2.44. Also, in series [2], the Papp at 16 h was 0.2 ×10⁻⁶ cm/s. The solubility thermodynamic in series [3] stood at 10 µM (≈ 8.38 µg/mL).

`C/C=C/C[C@@H](C)[C@H]1OC(=O)[C@H](C(C)C)N(C)C(=O)[C@H](CC(C)C)N(C)C(=O)[C@H](CC(C)C)N(C)C(=O)[C@@H](C)NC(=O)[C@H](C)NC(=O)[C@H](CC(C)C)N(C)C(=O)[C@H](C(C)C)NC(=O)[C@H](CC(C)C)N(C)C(=O)CN(C)C(=O)[C@H](CC)NC(=O)[C@H]1NC`: in series [1], the logD hydrocarbon water worked out at 2.61. Besides, the solubility thermodynamic in series [3] came to 2.2 µM (≈ 2.65 µg/mL).

Take `C/C=C/C[C@@H](C)[C@@H](O)[C@H]1C(=O)N[C@@H](C)C(=O)N(C)CC(=O)N(C)[C@@H](CC(C)C)C(=O)N[C@@H](C(C)C)C(=O)N(C)[C@@H](CC(C)C)C(=O)N[C@@H](C)C(=O)N[C@H](C)C(=O)N(C)[C@@H](CC(C)C)C(=O)N(C)[C@@H](CC(C)C)C(=O)N(C)[C@@H](C(C)C)C(=O)N1C`: the logD hydrocarbon water in series [1] is 3.18. The Papp at 2 µM in series [4] stood at 1.4 ×10⁻⁶ cm/s. Besides, in series [3], the solubility thermodynamic was 27 µM (≈ 32.1 µg/mL).

As to `CC[C@H](C)[C@@H]1NC(=O)[C@H](Cc2ccccc2)N(C)C(=O)[C@H](Cc2ccccc2)NC(=O)CN(C)C(=O)[C@@H]2CCCN2C(=O)[C@@H](Cc2ccccc2)N(C)C(=O)[C@H](CC(C)C)NC1=O` (cyclo(F[NMeF]IL[dNMeF]P[Sar])), in series [1], the logD hydrocarbon water turned out to be 2.13. Also, the Papp at 16 h in series [2] worked out at 2.3 ×10⁻⁶ cm/s. In addition, the solubility thermodynamic in series [3] stood at 2.3 µM (≈ 1.99 µg/mL).

In the case of `CC[C@H]1OC(=O)[C@H](C)[C@@H](O[C@H]2C[C@@](C)(OC)[C@@H](O)[C@H](C)O2)[C@H](C)[C@@H](O[C@@H]2O[C@H](C)C[C@H](N(C)C)[C@H]2O)[C@](C)(OC)C[C@@H](C)C(=O)[C@H](C)[C@@H](O)[C@]1(C)O` [CLARITHROMYCIN], the Papp in series [5] was above 10 ×10⁻⁶ cm/s.

Turning to `C/C=C/C[C@@H](C)[C@@H](O)[C@H]1C(=O)N[C@@H](C(C)C)C(=O)N(C)CC(=O)N(C)[C@@H](CC(C)C)C(=O)N[C@@H](C(C)C)C(=O)N(C)[C@@H](CC(C)C)C(=O)N[C@@H](C)C(=O)N[C@H](C)C(=O)N(C)[C@@H](CC(C)C)C(=O)N(C)[C@@H](CC(C)C)C(=O)N(C)[C@@H](C(C)C)C(=O)N1C`, the logD hydrocarbon water in series [1] was determined as 3.86. Further, in series [4], the Papp at 2 µM stood at 0.7 ×10⁻⁶ cm/s. In addition, the solubility thermodynamic in series [3] is 0.12 µM (≈ 0.146 µg/mL).

Compound `CC[C@H]1OC(=O)[C@H](C)[C@@H](O[C@H]2C[C@@](C)(OC)[C@@H](O)[C@H](C)O2)[C@H](C)[C@@H](O[C@@H]2O[C@H](C)C[C@H](N(C)C)[C@H]2O)[C@](C)(O)C[C@@H](C)C(=O)[C@H](C)[C@@H](O)[C@]1(C)O` [ERYTHROMYCIN] came in with a logD hydrocarbon water in series [1] of -3.9. The Papp in series [5] lay in the range of 1 to 3 ×10⁻⁶ cm/s.

For the compound `CC[C@H]1OC(=O)[C@H](C)[C@@H](O[C@H]2C[C@@](C)(OC)[C@@H](O)[C@H](C)O2)[C@H](C)[C@@H](O[C@@H]2O[C@H](C)C[C@H](N(C)C)[C@H]2O)[C@](C)(O)C[C@@H](C)/C(=N/OCOCCOC)[C@H](C)[C@@H](O)[C@]1(C)O`, the Papp in series [5] is above 10 ×10⁻⁶ cm/s.

As for `C/C=C/C[C@@H](C)[C@@H](O)[C@H]1C(=O)N[C@@H]([C@@H](C)O)C(=O)N(C)CC(=O)N(C)[C@@H](CC(C)C)C(=O)N[C@@H](C(C)C)C(=O)N(C)[C@@H](CC(C)C)C(=O)N[C@@H](C)C(=O)N[C@H](C)C(=O)N(C)[C@@H](CC(C)C)C(=O)N(C)[C@@H](CC(C)C)C(=O)N(C)[C@@H](C(C)C)C(=O)N1C`, the logD hydrocarbon water in series [1] worked out at 2.43. The Papp at 2 µM in series [4] is 0.5 ×10⁻⁶ cm/s. The solubility thermodynamic in series [3] stood at 33 µM (≈ 40.2 µg/mL).
